Series [1] has as its system Mycobacterium tuberculosis. The series is described as follows: Antimycobacterial activity against Mycobacterium tuberculosis H37Rv after 14 days. It counts as functional. To be noted: 336 h. Summed up:
(§1)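 Mtb H37Rv grown in MB 7H9 (10% albumin dextrose saline, 0.2% glycerol, 0.05% tween-80) to OD600nm 0.2, diluted 1000× and added to 96-well plates with compounds (50 mM DMSO stocks). Tested range 0.05 to 50 μM. Incubated 37 °C for 14 days; MIC determined per standard protocol.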

In series [2] the test system is Mycobacterium tuberculosis. Put plainly: Antimycobacterial activity against Mycobacterium tuberculosis H37Rv infected in human THP-1 cells assessed as reduction in microbial growth after 4 days by ten-fold serial dilution method. It counts as functional. Summed up: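 PMA-differentiated THP-1 macrophages (2 × 10^5 per well) infected with Mtb H37Rv at MOI 1:10. At 4 h, extracellular bacteria removed with 200 μg ml–1 amikacin in RPMI for 2 h. At 24 h, cells were washed and given RPMI with drug at non-cytotoxic concentration for 4 days. Lysis in PBS–0.1% Triton X-100, then 10-fold serial dilutions plated on MB 7H11 for 3–4 weeks at 37 °C. Triplicate wells, mean + S.E.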

Series [3] has as its system THP-1. The series is described as follows: Cytotoxicity against human THP1 cells assessed as redution in cell viability at 50 uM by WST-1 assay. The class given is cell-based. The following applies: thp-1, 50 µM. Summed up:
(§2)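 THP-1 macrophages; viability read with the WST-1 cell proliferation kit following the manufacturer's protocol. Compounds came from 50 mM DMSO stocks, with 50 μM the highest final concentration tested.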
In general terms: Tetrazolium assays rely on reduction of a dye to a coloured formazan, in cell work by metabolically active cells.

The test system of series [4] is THP-1. Put plainly: Cytotoxicity against human THP1 cells assessed as redution in cell viability at 10 uM by WST-1 assay. It counts as cell-based. The following applies: thp-1, 10 µM. In short, it runs like this: as §2
Series [5] in a line: Lipophilicity, logP of compound. It counts as physicochemical. To be noted: octanol/water.
Series [6] concerns Mycobacterium tuberculosis. Put plainly: Antimycobacterial activity against Mycobacterium tuberculosis. The class given is functional. In short, it runs like this:
as §1

The structures appear in SMILES notation. Values after ≈ are worked out from the molar mass of the structure shown.

Experimental findings from ChEMBL document CHEMBL4373632, “3D QSAR-based design and liquid phase combinatorial synthesis of 1,2-disubstituted benzimidazole-5-carboxylic acid and 3-substituted-5H-benzimidazo[1,2-d][1,4]benzodiazepin-6(7H)-one derivatives as anti-mycobacterial agents” (Medchemcomm, 2019) are described below.

As to `COc1ccc(-n2c(C(C)C)nc3cc(C(=O)O)ccc32)cc1OC`, the lowest concentration to inhibit growth in series [1] (MIC) was 25 µM (≈ 8.51 µg/mL). In other words, the double-digit micromolar range.

Turning to `O=C1Cn2c(nc3ccccc32)-c2ccc(NC(=O)c3ccc(Br)cc3)cc2N1`, the MIC (in general, the smallest concentration in the dilution series that meets the test's criterion for growth inhibition) in series [1] is above 50 µM.

With `CC(C)c1nc2cc(C(=O)O)ccc2n1-c1ccc(O)cc1`, it took 50 µM (≈ 14.8 µg/mL) to inhibit growth in series [1] (MIC). This lies in the double-digit micromolar range.

Turning to `Nc1ccc2c(c1)NC(=O)Cn1c-2nc2ccccc21`, the “fold change (FC)” value in series [2] was 8 - 10. Besides, the MIC in series [1] worked out at 0.0975 µM (≈ 0.0258 µg/mL). Further, in series [3], the Activity result is reported as “Non-Toxic”.

Regarding `CC(C)c1nc2cc(C(=O)O)ccc2n1Cc1cccc(F)c1`, in series [1], it took 12.5 µM (≈ 3.9 µg/mL) to inhibit growth (MIC).

`O=C1Cn2c(nc3ccccc32)-c2ccc(NC(=O)c3ccc(Cl)cc3)cc2N1`: the “fold change (FC)” value in series [2] is 8 - 10. In series [1], this compound returned an MIC of 1.56 µM (≈ 0.628 µg/mL). Besides, in series [3], the Activity result was “Non-Toxic”.

Compound `CC(C)c1nc2cc(C(=O)O)ccc2n1CC1CCN(C(=O)c2ccc(F)cc2)CC1` registered an MIC in series [1] of 50 µM (≈ 21.2 µg/mL). This lies in the double-digit micromolar range.

In turn, `Cc1ccc(C(=O)N2CCC(Cn3c(C(C)C)nc4cc(C(=O)O)ccc43)CC2)cc1` gave a minimum inhibitory concentration (MIC) in series [1] of 25 µM (≈ 10.5 µg/mL).

In turn, `CC(C)c1nc2cc(C(=O)O)ccc2n1-c1ccc(C#N)cc1` registered an MIC in series [1] of 50 µM (≈ 15.3 µg/mL).

On to `O=C1Cn2c(nc3ccccc32)-c2ccc(NC(=O)c3ccc([N+](=O)[O-])cc3)cc2N1`, for which the “fold change (FC)” value in series [2] is listed as 8 - 10. In addition, the lowest concentration to inhibit growth in series [1] (MIC) was 0.195 µM (≈ 0.0806 µg/mL). The Activity entry in series [4] is “Non-Toxic”.

`COc1ccc(C(=O)Nc2ccc3c(c2)NC(=O)Cn2c-3nc3ccccc32)cc1` displayed an MIC in series [1] of 3.12 µM (≈ 1.25 µg/mL).

On to `COc1ccc(S(=O)(=O)Nc2ccc3c(c2)NC(=O)Cn2c-3nc3ccccc32)cc1`, for which, in series [1], the lowest concentration to inhibit growth (MIC) was 1.56 µM (≈ 0.678 µg/mL).

In series [1], `COc1ccc(C(=O)N2CCC(Cn3c(C(C)C)nc4cc(C(=O)O)ccc43)CC2)cc1` had an MIC of 50 µM (≈ 21.8 µg/mL).

In series [1], `CC(C)c1nc2cc(C(=O)O)ccc2n1-c1ccc(Br)cc1` showed an MIC of 50 µM (≈ 18 µg/mL).

In turn, `CC(C)c1nc2cc(C(=O)O)ccc2n1-c1cccc([N+](=O)[O-])c1` came in with an MIC in series [1] of 25 µM (≈ 8.13 µg/mL). Compared with the last compound, the MIC is about 2-fold lower.

With `O=C(CCc1ccccc1)Nc1cc2nc(C3CCCCC3)[nH]c2cc1N1CC1`, in series [5], the logP (as a rule, a log measure of how a compound divides between an organic and an aqueous phase) came to 4.57.

As to `CC(C)c1nc2cc(C(=O)O)ccc2n1-c1cccnc1`, the MIC in series [1] amounted to 50 µM (≈ 14.1 µg/mL).

Regarding `CC(C)c1nc2cc(C(=O)O)ccc2n1-c1ccccc1Cl`, in series [1], the MIC was above 50 µM.

`Cc1ccc(C(=O)Nc2ccc3c(c2)NC(=O)Cn2c-3nc3ccccc32)cc1` yielded an MIC in series [1] of 0.39 µM (≈ 0.149 µg/mL). For the same compound, the Activity result in series [4] is on record as “Non-Toxic”.

The compound `COc1cccc(-n2c(C(C)C)nc3cc(C(=O)O)ccc32)c1O` showed an MIC in series [1] of 0.78 µM (≈ 0.255 µg/mL). The Activity entry in series [3] is “Non-Toxic”.

Consider `O=C1Cn2c(nc3ccccc32)-c2ccc(NC(=O)c3ccc(F)cc3)cc2N1`, for which the “fold change (FC)” value in series [2] was 8 - 10. Further, the MIC in series [1] came out at 0.195 µM (≈ 0.0753 µg/mL). The Activity result in series [3] is “Non-Toxic”.

In series [1], `CCOC(=O)C(=O)Nc1ccc2c(c1)NC(=O)Cn1c-2nc2ccccc21` showed an MIC of 0.78 µM (≈ 0.284 µg/mL). Besides, the Activity result in series [3] is “Non-Toxic”.

With `CCN(CC)c1ccc(/C=C/C(=N/Nc2nc(C)cs2)C2=Cc3ccccc3C2)cc1`, the MIC90 (in general, an inhibitory concentration at the 90% level, which refers to growth in some studies and to a panel of isolates in others) in series [6] was found to be 2.5 µg/mL (≈ 5.83 µM). This compound displayed a logP in series [5] of 6.03.

For `CC(C)c1nc2cc(C(=O)O)ccc2n1-c1ccncc1`, the MIC in series [1] came to 25 µM (≈ 7.03 µg/mL).

As for `O=C1Cn2c(nc3ccccc32)-c2ccc(NC(=O)c3ccccc3)cc2N1`, the MIC in series [1] was above 50 µM.

In series [1], `CC(C)c1nc2cc(C(=O)O)ccc2n1-c1ccc(N(C)C)cc1` came in with an MIC of 50 µM (≈ 16.2 µg/mL).

Regarding `COc1cc(-n2c(C(C)C)nc3cc(C(=O)O)ccc32)cc(OC)c1O`, in series [2], the “fold change (FC)” value was 8 - 10. In series [1], this compound came in with an MIC of 0.78 µM (≈ 0.278 µg/mL). For the same compound, the Activity entry in series [3] is given as “Non-Toxic”.

On to `NNC(=O)c1ccncc1` [ISONIAZID], for which, in series [2], the “fold change (FC)” value was 30. The compound also yielded an MIC in series [1] of 0.39 µM (≈ 0.0535 µg/mL).
